pIC50: −log10 of the molar value.
Assays:
[1] = target: T1, Corticotropin-releasing factor receptor 1 (Rattus norvegicus, UniProt P35353); experiment: Inhibition of [125I]- Ovine CRF binding to rat frontal cortex corticotropin releasing factor 1 receptor; assay type: tissue-based
T1 sequence (P35353 whole entry): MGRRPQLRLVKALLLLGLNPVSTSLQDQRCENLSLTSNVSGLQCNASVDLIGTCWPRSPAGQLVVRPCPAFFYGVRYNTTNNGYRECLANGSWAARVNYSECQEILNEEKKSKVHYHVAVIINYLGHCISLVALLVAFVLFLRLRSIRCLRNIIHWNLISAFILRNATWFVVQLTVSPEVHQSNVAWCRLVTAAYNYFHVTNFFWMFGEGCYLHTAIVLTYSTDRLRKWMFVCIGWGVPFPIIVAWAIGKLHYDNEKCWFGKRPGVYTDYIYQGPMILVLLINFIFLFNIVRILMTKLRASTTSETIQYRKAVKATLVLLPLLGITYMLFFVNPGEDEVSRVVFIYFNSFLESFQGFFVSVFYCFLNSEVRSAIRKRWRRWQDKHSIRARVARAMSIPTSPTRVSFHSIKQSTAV
Summary of the method: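 Frozen rat frontal cortex homogenate (25 μg/well) in 50 mM HEPES pH 7.0 with 10 mM MgCl₂, 2 mM EGTA, protease inhibitors, 0.005% Triton X-100, bacitracin and 0.1% ovalbumin. Bound ligand collected by filtration on PEI-treated filters and gamma counted. Nonspecific binding defined with 1 μM DMP696.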

[2] = Inhibition of CRF-stimulated cAMP production in human Y-79 retinoblastoma cells; assay type: functional, cell-based; details: Y79
Summary of the method: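 Human Y-79 retinoblastoma cells, 20 000/well in HBSS with 2 mM CaCl₂, 5 mM MgCl₂, 20 mM HEPES and 1 mM IBMX. Antagonist (typically 0.01–10 000 nM) preincubated 30 min at 37 °C, then 1 nM CRF added for 30 min at 37 °C. cAMP read by HTRF against a cAMP standard curve. Percent inhibition of CRF-induced cAMP determined in triplicate; basal cAMP without CRF also measured.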

Structure (SMILES)	pIC50 [1]	pIC50 [2]
CCc1nc2c(n1C(C)C1CC1)C(=O)N(C)CN2c1ccc(Cl)cc1Cl (stereo not drawn)	7.26	
CCCC(CCC)n1c(CC)nc2c1C(=O)N(C)CN2c1ccc(OC)cc1Cl	7.57	
CCCC(COC)n1c(CC)nc2c1C(=O)N(C)CN2c1ccc(Cl)cc1Cl (stereo not drawn)	7.37	
CCc1nc2c(n1Cc1ccccc1C)C(=O)N(C)CN2c1ccc(Cl)cc1Cl	6.34	
CCCC(CCC)n1c(CC)nc2c1C(=O)N(C)CN2c1c(C)cc(C)cc1C	7.66	
CCCC(CCC)n1c(CC)nc2c1C(=O)N(C)CN2c1ccc(Cl)cc1	6.76	
CCCC(CCC)n1cnc2c1C(=O)N(C)CN2c1ccc(Cl)cc1Cl	6.05	
CCCCC(CC)n1c(CC)nc2c1C(=O)N(C)CN2c1ccc(Cl)cc1Cl (stereo not drawn)	7.74	
CCCC(C1CC1)n1c(CC)nc2c1C(=O)N(C)CN2c1ccc(Cl)cc1Cl (stereo not drawn)	8.00	
CCCC(CCC)n1c(CC)nc2c1C(=O)N(C)C(CC)N2c1ccc(Cl)cc1Cl (stereo not drawn)	6.20	
CCc1nc2c(n1C(CC)CC)C(=O)N(C)CN2c1ccc(Cl)cc1Cl	6.95	
CCc1nc2c(n1Cc1ccc(OC)cc1)C(=O)N(C)CN2c1ccc(Cl)cc1Cl	6.34	
CCc1nc2c(n1C(CC)C1CC1)C(=O)N(C)CN2c1ccc(Cl)cc1Cl (stereo not drawn)	7.85	
CCc1nc2c(n1C(CC)C(C)C)C(=O)N(C)CN2c1ccc(C(C)C)cc1Cl (stereo not drawn)	6.26	

Continued by rising pIC50 [1], values first:

pIC50 [1]	pIC50 [2]	Structure (SMILES)
6.06		CCc1nc2c(n1Cc1ccccc1C)C(=O)N(C)CN2c1ccc(OC)cc1Cl
6.07		CCc1nc2c(n1COCc1ccccc1)C(=O)N(C)CN2c1ccc(Cl)cc1Cl
6.42		CCCC(CCC)n1c(CC)nc2c1C(=O)N(C)C(C)N2c1ccc(Cl)cc1Cl (stereo not drawn)
6.49		CCc1nc2c(n1Cc1ccc(-c3ccccc3)cc1)C(=O)N(C)CN2c1ccc(Cl)cc1Cl
6.95		CCc1nc2c(n1C(CC)C1CC1)C(=O)N(C)CN2c1ccc(OC)cc1Cl (stereo not drawn)
7.12		CCCC(CCC)n1c(CC)nc2c1c(=O)n(C)c(=O)n2-c1ccc(Cl)cc1Cl
7.28		CCCC(C)n1c(CC)nc2c1C(=O)N(C)CN2c1ccc(Cl)cc1Cl (stereo not drawn)
7.29		CCc1nc2c(n1C(CC)C(C)C)C(=O)N(C)CN2c1ccc(Cl)cc1Cl (stereo not drawn)
7.30		CCCC(CCC)n1c(CC)nc2c1C(=O)N(C)CN2c1ccc(C(C)C)cc1Cl
7.59		CCc1nc2c(n1C(C)C1CCC1)C(=O)N(C)CN2c1ccc(Cl)cc1Cl (stereo not drawn)
8.22	7.84	CCc1nc2c(n1C(C1CC1)C1CC1)C(=O)N(C)CN2c1ccc(Cl)cc1Cl
8.27	7.62	CCCC(CCC)n1c(CC)nc2c1C(=O)N(C)CN2c1ccc(Cl)cc1Cl
